Experimental data: ChEMBL document CHEMBL1255244, “Antimycobacterial Activity and Mechanism of Action of NAS-91” (2008)
≈ marks a conversion by molar mass, not a printed value. Calls of active or inactive are those of the source. The calls are words filed in the database; no cut-off is given here.

Columns and labels:
[1] = test system: Mycobacterium bovis BCG str. Pasteur 1173P2; test: Antimycobacterial activity against Mycobacterium bovis BCG 1173P2 assessed as inhibition of oleic acid methyl ester synthesis at 100 ug/ml after 8 hrs; format: functional
Procedure, shortened: (§1)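 BCG in Sauton's medium, drug 8 h, then [14C]acetate labelling for 16 h. Methyl esters resolved by 2-D TLC: first dimension without silver, hexane-ethyl acetate 19:1 run twice; then silver nitrate layer, petroleum ether-diethyl ether 17:3 run three times. Triplicates, one of three experiments, mean ± SEM, Student's t test.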

[2] = Antimycobacterial activity against Mycobacterium bovis BCG 1173P2; format: functional, Mycobacterium bovis BCG str. Pasteur 1173P2; conditions: Mycobacterium tuberculosis variant bovis BCG
Procedure, shortened: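 M. bovis BCG on Middlebrook 7H11 agar with OADC and increasing inhibitor concentrations. Serial 10-fold dilutions of actively growing culture plated, 37°C for 10 to 14 days.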

[3] = test system: Mycobacterium bovis BCG str. Pasteur 1173P2; test: Antimycobacterial activity against Mycobacterium bovis BCG 1173P2 assessed as inhibition of oleic acid methyl ester synthesis after 8 hrs; format: functional; procedure, shortened: as §1
BCG = test: Inhibition of delta-9 desaturase activity in Mycobacterium bovis BCG cell extract 1173P2 assessed as inhibition of oleic acid synthesis at 25 ug/ml after 1 hr in presence of NADPH and [1-14C]stearoyl-CoA; format: cell-free; design: scale not given: the % may be the effect or the level left; conditions: Mycobacterium bovis BCG str. Pasteur 1173P2
Procedure, shortened: (§2)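 Cell-free assay. BCG grown in Sauton's with 20 µg/ml FeSO4, French-press lysed in 0.25 M sucrose. 1 mg lysate, 1 µmol NADPH, phosphate buffer pH 7.2, in 1 ml. Inhibitor preincubated 10 min at 37°C, then 0.25 µCi [1-14C]stearoyl-CoA added, 37°C 1 h. Saponified, methylated, [14C]oleate band scraped and counted. Triplicates, one of two experiments, mean ± SEM.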

[4] = test system: Mycobacterium tuberculosis; test: Antimycobacterial activity against Mycobacterium tuberculosis H37Rv at 10 ug/ml after 15 to 20 days by agar proportion method; format: functional
Procedure, shortened: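 Agar proportion method. H37Rv grown in 7H9 at 37°C with shaking to OD600 1.0. Diluted log-phase culture giving about 1,000 CFU plated on 7H11+OADC control and drug-containing plates, incubated 37°C.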

BCG 1173P2 = test: Inhibition of delta-9 desaturase activity in Mycobacterium bovis BCG 1173P2 cell extract assessed as inhibition of oleic acid synthesis at 10 to 100 ug/ml after 1 hr in presence of NADPH and [1-14C]stearoyl-CoA; format: cell-free; conditions: Mycobacterium bovis BCG str. Pasteur 1173P2; procedure, shortened: as §2
[5] = test system: Mycobacterium bovis BCG str. Pasteur 1173P2; test: Antimycobacterial activity against Mycobacterium bovis BCG 1173P2 assessed as inhibition of mycolic acid biosynthesis at 100 ug/ml after 8 hrs; format: functional; design: scale not given: the % may be the effect or the level left
Procedure, shortened: (§3)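 Mid-log BCG in Sauton's medium, drug at 37°C for 8 h, then 1 µCi/ml [2-14C]acetate for 16 h. Cells PBS-washed, hydrolysed in 15% tetrabutylammonium hydroxide at 100°C overnight, methylated with CH3I. TLC: MAME bands scraped and counted; FAMEs (50,000 cpm) on reverse-phase TLC, chloroform-methanol 2:3. INH 1 µg/ml positive control. Triplicates, one of three experiments, mean ± SEM.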

[6] = test system: Mycolicibacterium smegmatis; test: Antimycobacterial activity against Mycobacterium smegmatis at 100 ug/ml after 15 to 20 days by agar proportion method; format: functional, organism-based
[7] = test system: Mycobacterium bovis BCG str. Pasteur 1173P2; test: Antimycobacterial activity against Mycobacterium bovis BCG 1173P2 assessed as inhibition of mycolic acid biosynthesis; format: functional; procedure, shortened: as §3
[8] = test system: Mycobacterium bovis BCG str. Pasteur 1173P2; test: Antimycobacterial activity against Mycobacterium bovis BCG 1173P2 assessed as inhibition of FAS-2 activity at 5 ug/ml after 8 hrs; format: functional; procedure, shortened: as §3

SMILES | Activity [1] | MIC [2] [mg/L] | Activity [3] | Activity (BCG) [%] | Activity [4] [%] | Activity (BCG 1173P2) | Activity [5] [%] | Activity [6] | Activity [7] | Activity [8]
O=C(CC(=O)C(F)(F)F)c1ccc([N+](=O)[O-])cc1 | Active | 50 (≈ 191 µM) | Dose-dependent effect | 25 | – | – | – | – | – | –
Oc1ccc(Cl)cc1Oc1ccc(Cl)c2cccnc12 | Active | 10 (≈ 32.7 µM) | Dose-dependent effect | 75 | 99 | Dose-dependent effect | 55 | inactive | Active | Active
